# Compound activity deposited in PubChem BioAssay by The Scripps Research Institute Molecular Screening Center.
# Only a selection was taken, and hits are over-represented in it overall.
# RORA inh = blocks the human nuclear receptor RORA | hit rate 0.43% among 65,000 | CHO-K1 Gal4-RORA LBD luciferase reporter, luminescence | inhibition, % at 10 µM | AID 561;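 active = inhibition above the mean of all tested compounds plus 3 SD, cut at about 52% in these data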
# Target sequence (P35398 whole entry, looked up, the tested form may be a part): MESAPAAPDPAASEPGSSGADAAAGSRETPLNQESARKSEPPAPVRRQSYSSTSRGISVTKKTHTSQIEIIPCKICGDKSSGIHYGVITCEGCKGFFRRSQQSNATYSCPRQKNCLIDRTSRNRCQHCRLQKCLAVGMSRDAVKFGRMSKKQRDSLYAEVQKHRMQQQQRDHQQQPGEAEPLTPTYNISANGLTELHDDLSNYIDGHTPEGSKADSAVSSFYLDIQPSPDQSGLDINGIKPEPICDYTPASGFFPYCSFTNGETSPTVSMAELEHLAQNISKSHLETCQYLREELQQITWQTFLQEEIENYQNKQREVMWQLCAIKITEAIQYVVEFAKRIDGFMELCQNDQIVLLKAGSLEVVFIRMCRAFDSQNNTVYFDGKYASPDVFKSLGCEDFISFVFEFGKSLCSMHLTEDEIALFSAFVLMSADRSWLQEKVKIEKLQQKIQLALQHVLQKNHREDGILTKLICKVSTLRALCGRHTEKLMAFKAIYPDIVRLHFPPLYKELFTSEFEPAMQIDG
#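 Test system – CHO-K1 Gal4-RORA LBD luciferase reporter cells · Schedule – 20 h at 37 °C · Signal – luminescence from basal luciferase reporter expression · Measure – percent inhibition of basal reporter luminescence, control-normalized · Control set – -RORA mock-transfected DMSO wells 100%, +RORA DMSO wells 0%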
# A number is an active result; n = inactive.
SMILES,RORA inh
COc1ccc(-n2ncc3c(N(C)C4CCCCC4)ncnc32)cc1,76
COc1ccc(N2CCN(CCCNC(=O)CC3Oc4ccc(C)cc4NC3=O)CC2)cc1 (centres undefined),n
CCc1ccc(-c2nc(CSCC(=O)NCCCN3CCCC3=O)c(C)o2)cc1,74
CC(C)(C)NC(=O)CSc1nnc(NC(=O)CCn2cnc3ccccc3c2=O)s1,n
c1ccc(CN2CCN(c3ncnc4c3[nH]c3ccccc34)CC2)cc1,67
Cc1cccc2cc3c(nc12)SC(=NCC1CCCO1)N(Cc1ccco1)C3 (centres undefined),55
Cc1c(C(=O)NCc2cccnc2)sc2nc(-c3ccccc3)cn12,n
Nc1nc(-c2ccc3c(c2)OCCO3)cs1,n
CC1=C(C(=O)OC(C)(C)C)C(c2ccco2)C(C#N)=C(N)O1 (centres undefined),n
Cc1ccc(-c2csc3ncnc(Sc4nnc(CN5CCCCCC5=O)o4)c23)cc1,57
O=S(=O)(c1ccc(S(=O)(=O)N2CCCC2)cc1)N1CCCCCC1,n
CCOc1ccc(-c2nc(CSCC(=O)NCc3ccco3)c(C)o2)cc1,94
O=C(CSc1nnc(NC(=O)CN2CCOCC2)s1)Nc1ccccc1,n
CSc1nnc(Cn2c(=O)sc3ccccc32)n1-c1ccccc1C,n
CC(C)NC(=O)c1cc(=O)n(C)c(=O)n1C,n
COc1ccc(CCNc2nnc(Sc3nnnn3-c3ccccc3)s2)cc1OC,69
O=C(NCCCN1CCOCC1)C1CC(=O)N(C2CCCCC2)C1 (centres undefined),n
CC(=O)c1c(C)[nH]c(C(=O)Nc2ccc(C)cn2)c1C,73
Cc1nc2sccn2c1-c1csc(NCc2ccccc2)n1,63
COC(=O)c1ccc(S(=O)(=O)N(Cc2cc3cc4c(cc3[nH]c2=O)OCO4)C2CCCCC2)cc1,n
COc1ccc(C(=O)Nc2cc(C)on2)cc1,n
c1ccc(-c2cn3c4c(sc3n2)CCCC4)cc1,74
CCOc1ccc(NC(=O)c2cc3n(n2)C(C(F)(F)F)CC(c2ccco2)N3)cc1 (centres undefined),n
COCCN(CCOC)C(=O)CCn1c(=O)oc2ccccc21,n
FC(F)(F)C1CC(c2cccs2)Nc2ncnn21 (centres undefined),n
SMILES,RORA inh
Cc1cc(C)n(CCn2nc(C)cc2C)n1,n
CCCCNC(=O)c1cc(-c2ccc(F)cc2)on1,n
CCCCC(=O)Nc1ccc(NC(=O)c2cc(OC)c(OC)c(OC)c2)cn1,n
N/C(=N\S(=O)(=O)c1ccc(Cl)s1)c1ccccc1,n
CSC1=NC(NCCCO)c2c(sc3c2CC(C)(C)OC3)N1 (centres undefined),n
CCCCN1c2cc(C)c(O)cc2C(C(=O)OCC)C1C (centres undefined),n
CC1CCN(C(=O)CN2C(=O)c3ccccc3S2(=O)=O)CC1,n
O=C(Nc1ccc(N2CCOCC2)cc1)c1cnsn1,69
CC(C)OC(=O)c1ccc(N2C(=O)C3CC=CCC3C2=O)cc1 (centres undefined),n
CNC(=O)NC(=O)COC(=O)CCCOc1ccc(OC)cc1,n
COc1ccc(CCn2nnnc2C(C(C)C)N2CCN(c3ncccn3)CC2)cc1OC (centres undefined),n
Cc1cccc2cc(COC(=O)C(C)C)c(=O)[nH]c12,n
O=C(Nc1cccc(Br)c1)c1cc2ccccc2o1,n
Cc1c(C(=O)NCC(C)C)sc2nc(-c3ccc(F)cc3)cn12,n
c1ccc(OCCCn2nnc(-c3ccc(N4CCOCC4)cc3)n2)cc1,n
COc1ccc(CCNS(=O)(=O)c2cn(C)c(=O)n(C)c2=O)cc1OC,n
O=C(CN1C(=O)c2ccccc2S1(=O)=O)NCCC1=CCCCC1,n
COc1ccc(C(=O)NC(=O)Nc2cc(C)ccn2)cc1,70
CC(=O)c1cccc(-n2nnnc2SCC(=O)Nc2ccccc2N2CCCCC2)c1,n
CCCCn1c(SCC(=O)Nc2cc(NC(=O)c3ccco3)ccc2C)nc2ccccc2c1=O,n
COc1ccc(Cc2nnc(NC(=O)Cc3cccs3)s2)cc1OC,n
Cc1cc(C(=O)Nc2c(F)cc(F)cc2Br)c(C)o1,n
CCOC(=O)N1CCN(C(=O)CSc2nnc(CNC(=O)c3c(F)cccc3Cl)o2)CC1,n
O=C(NCCc1ccccc1)c1cnc2sccn2c1=O,n
CCNc1nc(-c2ccc(Cl)cc2)cs1,n
SMILES,RORA inh
Cc1ccccc1C(=O)Nc1ccc(Br)cn1,n
Fc1ccc(-c2nnc(NC3=NCCCCC3)o2)cc1,73.2
CCCn1nnnc1SCC(=O)N(C(C)C)C(C)C,n
O=C(C1CCC(=O)N1Cc1ccccc1Cl)N1CCN(c2cccc(Cl)c2)CC1 (centres undefined),n
CCOc1ccc(-c2cc(CCCC(=O)Nc3cccc(OC)c3)no2)cc1,n
O=C(c1ccc(Cn2c(=O)[nH]c3ccccc3c2=O)cc1)N1CCN(c2ccccc2)CC1,n
CCCCn1c(SCC(=O)NCc2ccco2)nnc1-c1ccoc1C,n
O=C(NC1=NCCS1)C1COc2ccccc2O1 (centres undefined),72
CC1=C(C#N)C(=O)OC(C)(C)C1,n
O=C(NC1CC1)c1ccc(-c2nc3ccccc3s2)s1,80.9
CC12CN3CC(C)(CN(C1)C3c1ccc(Br)cc1)C2 (centres undefined),n
CCCCCn1c(CN2CCN(Cc3ccccc3)CC2)nc2c1c(=O)n(C)c(=O)n2C,n
CC1(C)CC(=O)C(C=NCC2CCCO2)=C(O)C1 (centres undefined),n
C=CCOC(=O)c1sc(NC(=O)c2ccco2)nc1C,n
COc1ccc(Nc2nc(N3CCCC3)c3ccccc3n2)cc1,n
c1cncc(-c2nn3c(-c4ccncc4)nnc3s2)c1,n
CCCCNC(=O)c1cc(-c2ccc(OC)cc2)on1,n
CCOc1cccc(-c2nnc3sc(COc4ccc(Cl)cc4)nn23)c1,n
CCOC(=O)c1sc2nc(NC(=O)c3cccs3)sc2c1C,n
O=c1nc(-c2ccccc2)cn[nH]1,n
COc1ccc(-c2cc3nc4n(c(=O)c3s2)CCC4)cc1,71
c1ccc(-c2nnc(N3CCN(c4ccccn4)CC3)c3ccccc23)cc1,n
COc1ccc(-n2c(SCC#N)nnc2-c2ccc(NS(=O)(=O)c3ccc(C)cc3)cc2)cc1,n
COc1ccc(N(CC(=O)NCc2ccco2)S(C)(=O)=O)cc1Cl,n
Cc1cc(-c2ccccc2)nc(N2CCC(C(=O)NC(C)C)CC2)n1,n
SMILES,RORA inh
CN(C)c1ccc(C2=NOC(CN3C(=O)c4ccccc4S3(=O)=O)C2)cc1 (centres undefined),n
CCOc1ccc(NC(=O)C2CC(=O)N(C(C)C)C2)cc1 (centres undefined),n
COCCN(CCOC)c1ncnc2c1cnn2-c1ccc(Cl)cc1,n
CCc1ccc(NC(=O)CSc2nnc(Cc3cccn3C)n2-c2ccc(F)cc2)cc1,n
O=P(O)(CCc1ccccn1)CN1CCCCC1,n
O=S1(=O)C=C(Sc2nnc(-c3ccccc3)o2)c2ccccc21,80
CSCCC(CO)NC(=O)OCc1ccccc1 (centres undefined),n
Cc1ccnc(NC(=O)Nc2ccc(F)cc2)c1,n
CC(=O)N1CCc2cc(S(=O)(=O)NC3CCCc4ccccc43)ccc21 (centres undefined),n
COc1cc(/C=N/O)ccc1OCc1ccc(C(=O)O)cc1,89
O=C1CN(C(=O)CSc2nnnn2-c2ccc(Cl)cc2)c2ccccc2N1,n
COc1ccc(CCNC(=O)c2nnn(CC(=O)Nc3ccccc3)c2N)cc1OC,n
COc1cccc(N2CCN(c3ncnc4c3[nH]c3ccccc34)CC2C)c1 (centres undefined),95
CC(=O)OC1c2ccccc2C(=O)N1Cc1ccccc1Cl (centres undefined),n
